# Laboratory results published in ChEMBL document CHEMBL4004815, “(-)-Neocaryachine, an Antiproliferative Pavine Alkaloid from Cryptocarya laevigata, Induces DNA Double-Strand Breaks” (J Nat Prod, 2017).
# Active and inactive are the calls of the source. The calls are words filed in the database; no cut-off is given here.
# Key:
# [1] = Antiproliferative activity against human KBVIN cells after 72 hrs by SRB assay; assay type: functional, cell-based
# Summary of the method: (§1)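 Cells seeded at 4000−12 000 per well, density set by the line's doubling time. Compounds were added in DMSO, at most 0.1% v/v. After 72 h exposure, attached cells were fixed with 10% TCA, stained with 0.04% SRB, and the dye was solubilised in 10 mM Tris base. Absorbance read at 515 nm. IC50 is 50% reduction relative to untreated cells, averaged over at least three independent experiments in duplicate. KB-VIN was maintained in 100 nM VIN.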
# [2] = system: MCF7; assay: Antiproliferative activity against human MCF7 cells after 72 hrs by SRB assay; assay type: functional, cell-based; conditions: MCF7, 72 h; summary of the method: as §1
# [3] = system: A549; assay: Antiproliferative activity against human A549 cells after 72 hrs by SRB assay; assay type: functional, cell-based; conditions: A549, 72 h
# Summary of the method: (§2)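 Cells seeded at 4000−12 000 per well, density set by the line's doubling time. Compounds were added in DMSO, at most 0.1% v/v. After 72 h exposure, attached cells were fixed with 10% TCA, stained with 0.04% SRB, and the dye was solubilised in 10 mM Tris base. KB-VIN was maintained in 100 nM VIN.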
# [4] = system: MDA-MB-231; assay: Antiproliferative activity against human MDA-MB-231 cells after 72 hrs by SRB assay; assay type: functional, cell-based; conditions: MDA-MB-231, 72 h; summary of the method: as §2
# [5] = system: KB; assay: Antiproliferative activity against human KB cells after 72 hrs by SRB assay; assay type: functional, cell-based; summary of the method: as §2
# [6] = system: KBVIN; assay: Cell cycle arrest in human KBVIN cells assessed as accumulation at S phase at 20 uM after 24 to 48 hrs by propidium iodide staining-based flow cytometric method; assay type: functional
# Summary of the method: (§3)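 KB-VIN cells were seeded 24 h before dosing, then exposed for 24 or 48 h, with 0.1% DMSO as the vehicle control. DNA content was stained with propidium iodide and cell-cycle distribution (sub-G1, S, G2/M) analysed by flow cytometry. Experiments were repeated at least three times.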
# [7] = species: Homo sapiens; assay: Induction of DNA double strand breaks in human KBVIN cells assessed as increase in gamma-H2AX positive nuclei at 20 uM after 24 hrs by DAPI staining-based confocal fluorescence microscopic method; assay type: cell-based
# Summary of the method: (§4)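 KB-VIN cells on chamber slides were dosed 24 h after seeding and treated for 24 h, with 0.1% DMSO as control. Cells were fixed in ice-cold 4% paraformaldehyde/PBS and permeabilised with 0.5% Triton X-100. Staining used mouse anti-α-tubulin with FITC secondary, rabbit anti-γ-H2AX with Alexa Fluor 546 secondary, and DAPI for nuclei. Stacked confocal images were examined.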
# [8] = species: Homo sapiens; assay: Induction of morphological changes of microtubule in human KBVIN cells at 20 uM after 24 hrs by DAPI staining-based confocal fluorescence microscopic method; assay type: cell-based; summary of the method: as §4
# [9] = system: KBVIN; assay: Cell cycle arrest in human KBVIN cells assessed as increase in cell levels at sub G1 phase at 20 uM after 48 hrs by propidium iodide staining-based flow cytometric method; assay type: functional; summary of the method: as §3
# [10] = species: Homo sapiens; assay: Induction of DNA double strand breaks in human KBVIN cells assessed as increase in gamma-H2AX positive nuclei after 24 hrs by DAPI staining-based confocal fluorescence microscopic method; assay type: cell-based
# Summary of the method: (§5)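 KB-VIN cells on chamber slides 24 h, then compound (0.3 and 3.0 µM) or 0.1% DMSO for 24 h. Fixed in ice-cold 4% paraformaldehyde/PBS, permeabilised with 0.5% Triton X-100. Stained with mouse anti-α-tubulin (FITC secondary), rabbit anti-γ-H2AX (Alexa Fluor 546 secondary) and DAPI. Imaged by confocal microscopy as stacked images.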
# [11] = system: KBVIN; assay: Induction of apoptosis in human KBVIN cells assessed as nuclear fragmentation at 0.3 to 3 uM after 24 hrs by DAPI staining-based confocal fluorescence microscopic method; assay type: functional, cell-based; summary of the method: as §5
# [12] = system: KBVIN; assay: Cell cycle arrest in human KBVIN cells assessed as accumulation at S phase at 3 to 10 uM after 24 to 48 hrs by propidium iodide staining-based flow cytometric method; assay type: functional
# Summary of the method: (§6)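 KB-VIN (P-gp-overexpressing MDR KB subline, maintained with 100 nM vincristine) seeded 24 h before treatment. Compound exposure 24 or 48 h, vehicle 0.1% DMSO; 5-FU and CA-4 (10 nM, 24 h) served as S and G2/M arrest controls. DNA content read by propidium iodide staining and flow cytometry. Experiments repeated at least three times.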
# [13] = species: Homo sapiens; assay: Induction of morphological changes of microtubule in human KBVIN cells at 3 uM after 24 hrs by DAPI staining-based confocal fluorescence microscopic method; assay type: cell-based; summary of the method: as §5
# [14] = system: KBVIN; assay: Cell cycle arrest in human KBVIN cells assessed as accumulation at sub-G1 phase at 0.3 uM after 48 hrs by propidium iodide staining-based flow cytometric method; assay type: functional; summary of the method: as §6
# [15] = system: KBVIN; assay: Cell cycle arrest in human KBVIN cells at 0.3 uM after 24 hrs by propidium iodide staining-based flow cytometric method; assay type: functional; summary of the method: as §6
Structure (SMILES),IC50 [1] [µM],IC50 [2] [µM],IC50 [3] [µM],IC50 [4] [µM],IC50 [5] [µM],Activity [6],Activity [7],Activity [8],Activity [9],Activity [10],Activity [11],Activity [12],Activity [13],Activity [14],Activity [15]
CC(=O)O[C@H]1C(=O)[C@@]2(C)[C@H]([C@H](OC(=O)c3ccccc3)[C@]3(O)C[C@H](OC(=O)[C@H](O)[C@@H](NC(=O)c4ccccc4)c4ccccc4)C(C)=C1C3(C)C)[C@]1(OC(C)=O)CO[C@@H]1C[C@@H]2O [PACLITAXEL],1.93,0.0104,–,–,–,–,–,–,–,–,–,–,–,–,–
COc1cc2c(cc1O)[C@@H]1Cc3cc(OC)c(OC)cc3[C@H](C2)N1C,> 40,> 40,> 40,> 40,> 40,–,–,–,–,–,–,–,–,–,–
C[N+]1([O-])[C@H]2Cc3cc4c(cc3[C@@H]1Cc1cc3c(cc12)OCO3)OCO4 (some centres not stated),> 40,> 40,29.3,41,35.5,–,–,–,–,–,–,–,–,–,–
CN1[C@H]2Cc3cc4c(cc3[C@@H]1Cc1cc3c(cc12)OCO3)OCO4 [ESCHOLTZINE],19.8,26.6,8.71,26.1,17,inactive,inactive,inactive,Active,–,–,–,–,–,–
COc1ccc2c(c1O)[C@@H]1Cc3cc4c(cc3[C@H](C2)N1C)OCO4,0.241,0.413,0.064,0.264,0.228,–,–,–,–,Dose-dependent effect,Active,Active,Active,Active,inactive
COc1cc2c(cc1O)C[C@H]1c3cc4c(cc3C[C@@H]2N1C)OCO4,5.91,7.42,3.98,5.71,5.49,–,–,–,–,–,–,–,–,–,–
